Assays:
Format in all cases: organism-based
[1] = molecular target: T1, Angiotensin-converting enzyme (Rattus norvegicus) (UniProt P47820); experiment: Compound was tested for plasma inhibition of Angiotensin I converting enzyme activity in the conscious rat. Expressed as Inhibition of AI pressor response at 6 hr at a dose of 12.8 mg/kg po; set-up: dose 12.8 mg/kg
T1 sequence (whole entry): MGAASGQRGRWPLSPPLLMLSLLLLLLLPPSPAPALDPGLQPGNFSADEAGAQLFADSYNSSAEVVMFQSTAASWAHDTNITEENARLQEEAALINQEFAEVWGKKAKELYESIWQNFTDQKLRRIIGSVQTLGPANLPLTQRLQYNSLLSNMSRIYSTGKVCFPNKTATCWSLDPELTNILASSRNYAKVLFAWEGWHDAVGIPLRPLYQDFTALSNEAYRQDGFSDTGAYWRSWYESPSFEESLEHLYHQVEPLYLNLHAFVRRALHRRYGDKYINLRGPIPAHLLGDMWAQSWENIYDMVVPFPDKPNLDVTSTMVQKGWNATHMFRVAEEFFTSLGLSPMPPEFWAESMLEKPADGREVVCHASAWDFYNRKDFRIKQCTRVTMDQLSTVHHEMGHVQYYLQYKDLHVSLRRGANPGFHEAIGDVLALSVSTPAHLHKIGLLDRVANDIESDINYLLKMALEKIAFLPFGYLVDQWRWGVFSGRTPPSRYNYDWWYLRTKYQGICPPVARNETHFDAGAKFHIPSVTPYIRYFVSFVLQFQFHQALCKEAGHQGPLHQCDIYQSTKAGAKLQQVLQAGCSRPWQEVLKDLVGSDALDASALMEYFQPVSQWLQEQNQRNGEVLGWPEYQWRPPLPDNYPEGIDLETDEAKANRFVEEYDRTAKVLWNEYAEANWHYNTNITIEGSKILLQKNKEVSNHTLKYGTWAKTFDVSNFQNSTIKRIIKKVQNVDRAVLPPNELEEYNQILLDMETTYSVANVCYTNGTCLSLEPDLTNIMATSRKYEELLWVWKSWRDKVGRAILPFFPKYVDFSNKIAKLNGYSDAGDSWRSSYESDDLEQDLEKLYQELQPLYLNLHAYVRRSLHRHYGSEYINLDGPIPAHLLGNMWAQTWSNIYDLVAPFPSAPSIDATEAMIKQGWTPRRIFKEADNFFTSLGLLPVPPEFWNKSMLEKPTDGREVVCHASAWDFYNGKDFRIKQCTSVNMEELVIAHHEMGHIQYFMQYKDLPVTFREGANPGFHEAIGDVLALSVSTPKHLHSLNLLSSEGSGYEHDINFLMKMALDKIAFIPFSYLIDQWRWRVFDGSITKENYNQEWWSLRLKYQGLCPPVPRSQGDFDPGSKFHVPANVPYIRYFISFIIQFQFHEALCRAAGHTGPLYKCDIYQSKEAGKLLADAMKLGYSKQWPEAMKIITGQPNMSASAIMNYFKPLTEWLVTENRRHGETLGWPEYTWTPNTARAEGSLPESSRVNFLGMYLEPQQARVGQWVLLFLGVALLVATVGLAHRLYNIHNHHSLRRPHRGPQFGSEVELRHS
Outline: (§1)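 Male conscious normotensive Sprague-Dawley rats (275-390 g), prepared under methohexital sodium (75 mg/kg ip) with femoral arterial and venous catheters. The next day, pressor responses to three angiotensin-I challenges (300 ng/kg iv) were recorded. Compound was then given orally and angiotensin-I challenges were repeated at set times. Percent inhibition is relative to the mean of the three baseline responses.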

[2] = molecular target: T1, Angiotensin-converting enzyme (Rattus norvegicus); experiment: Compound was tested for plasma inhibition of Angiotensin I converting enzyme activity in the conscious rat. Expressed as Inhibition of AI pressor response at 1 hr at a dose of 12.8 mg/kg po; set-up: dose 12.8 mg/kg
Outline: (§2)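 Male conscious normotensive Sprague-Dawley rats (275-390 g), given femoral arterial and venous catheters under methohexital sodium (75 mg/kg ip) anesthesia. Next day, pressor responses to three angiotensin-I challenges (300 ng/kg iv) recorded by direct arterial pressure. Compound then dosed orally, and AI challenge repeated at set times. Each post-dose response compared with the mean of the three baseline responses, giving % inhibition.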

[3] = molecular target: T1, Angiotensin-converting enzyme (Rattus norvegicus); experiment: Compound was tested for plasma inhibition of Angiotensin I converting enzyme activity in the conscious rat. Expressed as Inhibition of AI pressor response at 2 hr at a dose of 12.8 mg/kg po; set-up: dose 12.8 mg/kg; outline: as §2
[4] = molecular target: T1, Angiotensin-converting enzyme (Rattus norvegicus); experiment: Compound was tested for plasma inhibition of Angiotensin I converting enzyme activity in the conscious rat. Expressed as Inhibition of AI pressor response at 4 hr at a dose of 10 mg/kg po; set-up: dose 10 mg/kg; outline: as §2
[5] = molecular target: T1, Angiotensin-converting enzyme (Rattus norvegicus); experiment: Compound was tested for plasma inhibition of Angiotensin I converting enzyme activity in the conscious rat. Expressed as Inhibition of AI pressor response at 4 hr at a dose of 12.8 mg/kg po; set-up: dose 12.8 mg/kg; outline: as §2
[6] = molecular target: T1, Angiotensin-converting enzyme (Rattus norvegicus); experiment: Compound was tested for plasma inhibition of Angiotensin I converting enzyme activity in the conscious rat. Expressed as Inhibition of AI pressor response at 6 hr at a dose of 13.1 mg/kg po; set-up: dose 13.1 mg/kg; outline: as §1
[7] = molecular target: T1, Angiotensin-converting enzyme (Rattus norvegicus); experiment: Compound was tested for plasma inhibition of Angiotensin I converting enzyme activity in the conscious rat. Expressed as Inhibition of AI pressor response at 4 hr at a dose of 13.1 mg/kg po; set-up: dose 13.1 mg/kg; outline: as §1
[8] = molecular target: T1, Angiotensin-converting enzyme (Rattus norvegicus); experiment: Compound was tested for plasma inhibition of Angiotensin I converting enzyme activity in the conscious rat. Expressed as Inhibition of AI pressor response at 2 hr at a dose of 13.1 mg/kg po; set-up: dose 13.1 mg/kg; outline: as §2
[9] = molecular target: T1, Angiotensin-converting enzyme (Rattus norvegicus); experiment: Compound was tested for plasma inhibition of Angiotensin I converting enzyme activity in the conscious rat. Expressed as Inhibition of AI pressor response at 1 hr at a dose of 13.1 mg/kg po; set-up: dose 13.1 mg/kg; outline: as §2
[10] = molecular target: T1, Angiotensin-converting enzyme (Rattus norvegicus); experiment: Compound was tested for plasma inhibition of Angiotensin I converting enzyme activity in the conscious rat. Expressed as Inhibition of AI pressor response at 1 hr at a dose of 10 mg/kg po; set-up: dose 10 mg/kg; outline: as §2
[11] = molecular target: T1, Angiotensin-converting enzyme (Rattus norvegicus); experiment: Compound was tested for plasma inhibition of Angiotensin I converting enzyme activity in the conscious rat. Expressed as Inhibition of AI pressor response at 6 hr at a dose of 10 mg/kg po; set-up: dose 10 mg/kg; outline: as §1
[12] = molecular target: T1, Angiotensin-converting enzyme (Rattus norvegicus); experiment: Compound was tested for plasma inhibition of Angiotensin I converting enzyme activity in the conscious rat. Expressed as Inhibition of AI pressor response at 2 hr at a dose of 10 mg/kg po; set-up: dose 10 mg/kg; outline: as §2
[13] = molecular target: T1, Angiotensin-converting enzyme (Rattus norvegicus); experiment: Compound was tested for plasma inhibition of Angiotensin I converting enzyme activity in the conscious rat. Expressed as Inhibition of AI pressor response at 4 hr at a dose of 12.7 mg/kg po; set-up: dose 12.7 mg/kg; outline: as §2
[14] = molecular target: T1, Angiotensin-converting enzyme (Rattus norvegicus); experiment: Compound was tested for plasma inhibition of Angiotensin I converting enzyme activity in the conscious rat. Expressed as Inhibition of AI pressor response at 1 hr at a dose of 12.7 mg/kg po; set-up: dose 12.7 mg/kg; outline: as §2
[15] = molecular target: T1, Angiotensin-converting enzyme (Rattus norvegicus); experiment: Compound was tested for plasma inhibition of Angiotensin I converting enzyme activity in the conscious rat. Expressed as Inhibition of AI pressor response at 6 hr at a dose of 12.7 mg/kg po; set-up: dose 12.7 mg/kg; outline: as §1
[16] = molecular target: T1, Angiotensin-converting enzyme (Rattus norvegicus); experiment: Compound was tested for plasma inhibition of Angiotensin I converting enzyme activity in the conscious rat. Expressed as Inhibition of AI pressor response at 2 hr at a dose of 12.7 mg/kg po; set-up: dose 12.7 mg/kg; outline: as §2

| inhibition [1] | inhibition [2] | inhibition [3] | inhibition [6] | inhibition [7] | inhibition [8] | inhibition [9] | Compound | other results |
| --- | --- | --- | --- | --- | --- | --- | --- | --- |
| 58% | 75% | 70% | – | – | – | – | CCCCOC(=O)[C@H](Cc1ccc(OC)cc1)NC(=O)C1(NC(=O)[C@H](SC(C)=O)C(C)C)CCCC1 | inhibition [4]: 65% |
| 19% | 8% | 17% | – | – | – | – | CCOC(=O)[C@H](Cc1ccc(O)cc1)NC(=O)C1(NC(=O)[C@H](SC(=O)C(C)(C)C)C(C)C)CCCC1 | inhibition [5]: 14% |
| – | – | – | 16% | 61% | 78% | 64% | CCCCCCOC(=O)[C@H](Cc1ccc(O)cc1)NC(=O)C1(NC(=O)[C@H](SC(C)=O)C(C)C)CCCC1 | – |
| – | – | – | 69% | 76% | 85% | 82% | CCCCOC(=O)[C@H](Cc1ccc(O)cc1)NC(=O)C1(NC(=O)[C@H](SC(=O)CCC)C(C)C)CCCC1 | – |
| 16% | 64% | 52% | – | – | – | – | CCOC(=O)[C@H](Cc1ccc(OC(C)=O)cc1)NC(=O)C1(NC(=O)[C@H](SC(C)=O)C(C)C)CCCC1 | inhibition [5]: 31% |
| – | – | – | – | – | – | – | CCOC(=O)[C@H](CCc1ccccc1)N[C@H]1CCc2ccccc2N(CC(=O)O)C1=O | inhibition [10]: 100%; inhibition [11]: 16%; inhibition [4]: 39%; inhibition [12]: 77% |
| – | – | – | 54% | 58% | 75% | 76% | CCCCOC(=O)[C@H](Cc1ccc(O)cc1)NC(=O)C1(NC(=O)[C@H](SC(=O)COC)C(C)C)CCCC1 | – |
| – | – | – | – | – | – | – | CC(=O)S[C@@H](C(=O)NC1(C(=O)N[C@@H](Cc2ccc(O)cc2)C(=O)OC2CCCC2)CCCC1)C(C)C | inhibition [13]: 33%; inhibition [14]: 58%; inhibition [15]: 29%; inhibition [16]: 51% |
| – | – | – | – | 25% | 16% | 27% | CCCCOC(=O)[C@H](Cc1ccc(O)cc1)NC(=O)C1(NC(=O)[C@H](SC(=O)C(C)C)C(C)C)CCCC1 | – |

Reference: ChEMBL document CHEMBL1129264, “Mercaptoacyl dipeptides as orally active dual inhibitors of angiotensin-converting enzyme and neutral endopeptidase” (1996)
